# Experimental data as given in PubChem BioAssay AID623895 (Broad Institute, 2012).
# Active and inactive are the calls of the source.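 Rule for the calls: active = compounds with an ATP-loss curve whose half-maximal dose stays within twice the top dose, in every run; inconclusive = mixed run calls, weak flat effects or poor fits; inactive = the rest, including opposite-direction effects.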
# Assay: viability loss of SR-BI expressing CHO cells – cell-based, 24 h, ATP luminescence, dry powder, set 6, cytotoxicity control for SR-BI HDL uptake inhibitor project, dose response (AID 623895)
# Conditions: ldlA[mSR-BI] CHO cells viability, ATP luminescence, 24 h; at 35 µM (top of the series)
# Outline: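 Assay system: ldlA[mSR-BI] cells | Quantity: 4,000 cells per well | Buffer or medium: Ham's F12 plus 10% FCS | Incubation: 24 h compound exposure at 37 °C, luminescence read 10 min after reagent | Dosing: 8 compound concentrations | Measure: Viability IC50 from dose-response fit | Technique: ATP luminescence (Cell Titer Glo)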
row,Structure (SMILES),"activity change, negative = cytotoxicity"
1,C[C@@H]1CN([C@H](C)CO)C(=O)c2cc(NC(=O)CCCCCC(=O)Nc3ccccc3N)ccc2O[C@H]1CN(C)S(=O)(=O)c1ccc(Cl)cc1,-0.144% (inactive)
2,C[C@@H]1CN([C@H](C)CO)C(=O)c2cc(NC(=O)Cn3cnnn3)ccc2O[C@H]1CN(C)S(=O)(=O)c1ccc(Cl)cc1,10.5% (inactive)
3,C[C@@H]1CN([C@H](C)CO)C(=O)c2cc(NC(=O)C3CCCCC3)ccc2O[C@H]1CN(C)C(=O)c1ccc(Cl)cc1,-24.6% (inactive)
4,C[C@@H]1CN([C@H](C)CO)C(=O)c2cc(NC(=O)Cc3cn(C)c4ccccc34)ccc2O[C@H]1CN(C)S(=O)(=O)c1ccccc1,-5.11% (inactive)
5,COc1ccc(NC(=O)Nc2ccc3c(c2)C(=O)N([C@H](C)CO)C[C@@H](C)[C@H](CN(C)S(=O)(=O)c2ccc(Cl)cc2)O3)cc1,-15.6% (inactive)
6,C[C@@H]1CN([C@H](C)CO)C(=O)c2cc(NC(=O)Cc3cn(C)c4ccccc34)ccc2O[C@H]1CN(C)Cc1ccccc1,-31.2% (inactive)
7,Cc1ccccc1-c1ccc2c(c1)O[C@H](CN(C)C(=O)Nc1ccc(F)cc1)[C@H](C)CN([C@H](C)CO)S2(=O)=O,-28.5% (inactive)
8,Cc1noc(C)c1NC(=O)Nc1ccc2c(c1)C(=O)N([C@H](C)CO)C[C@@H](C)[C@H](CN(C)S(=O)(=O)c1ccc(Cl)cc1)O2,-7.8% (inactive)
9,C[C@H](C(=O)NC1CCCC1)N(C(=O)Cn1nnc(-c2ccc3c(c2)OCO3)n1)C1CCCCC1,-16.5% (inactive)
10,C[C@@H]1CN([C@H](C)CO)C(=O)c2cc(NC(=O)Cc3cn(C)c4ccccc34)ccc2O[C@H]1CN(C)Cc1ccncc1,-16.9% (inactive)
11,COc1ccc(CN(C)C[C@@H]2Oc3ccc(NC(=O)Cc4cn(C)c5ccccc45)cc3C(=O)N([C@H](C)CO)C[C@H]2C)cc1,-17.6% (inactive)
12,C[C@@H]1CN([C@@H](C)CO)C(=O)Cc2cc(NS(C)(=O)=O)ccc2O[C@@H]1CN(C)Cc1ccc(C(F)(F)F)cc1,-12.8% (inactive)
13,COc1ccc(S(=O)(=O)Nc2ccc3c(c2)C(=O)N([C@H](C)CO)C[C@@H](C)[C@H](CN(C)S(=O)(=O)c2ccc(Cl)cc2)O3)cc1,-22.9% (inactive)
14,C[C@@H]1CN([C@@H](C)CO)C(=O)Cc2cc(NS(=O)(=O)c3cn(C)cn3)ccc2O[C@@H]1CN(C)Cc1ccc(Cl)c(Cl)c1,-6.37% (inactive)
15,CC(C)NC(=O)Nc1cccc2c1O[C@@H](CN(C)Cc1ccc(C(F)(F)F)cc1)[C@@H](C)CN([C@@H](C)CO)C2=O,-11.3% (inactive)
16,C[C@@H]1CN([C@H](C)CN)C(=O)c2cc(NC(=O)Cc3cn(C)c4ccccc34)ccc2O[C@H]1CN(C)S(=O)(=O)c1ccc(Cl)cc1,-0.334% (inactive)
17,C[C@@H]1CN([C@H](C)CO)C(=O)c2cc(NC(=O)Cc3cn(C)c4ccccc34)ccc2O[C@H]1CN(C)C(=O)NC1CCCCC1,5.85% (inactive)
18,COc1ccc(S(=O)(=O)N(C)C[C@@H]2Oc3ccc(NC(=O)Cc4cn(C)c5ccccc45)cc3C(=O)N([C@H](C)CO)C[C@H]2C)cc1,-20.3% (inactive)
19,C[C@@H]1CN([C@H](C)CO)C(=O)c2cc(NS(C)(=O)=O)ccc2O[C@H]1CN(C)S(=O)(=O)c1ccc(Cl)cc1,-14.8% (inactive)
20,C[C@@H]1CN([C@H](C)CO)C(=O)c2cc(NC(=O)Cc3cn(C)c4ccccc34)ccc2O[C@H]1CN(C)C(=O)Nc1ccccc1,-12.4% (inactive)
21,C[C@H](CO)N1C[C@H](C)[C@H](CN(C)CC2CCCCC2)Oc2c(NS(=O)(=O)c3cn(C)cn3)cccc2C1=O,5.52% (inactive)

row,Structure (SMILES),"activity change, negative = cytotoxicity"
1,C[C@@H]1CN([C@H](C)CO)C(=O)c2cc(NC(=O)Nc3ccc(F)cc3)ccc2O[C@H]1CN(C)S(=O)(=O)c1ccc(Cl)cc1,-20.6% (inactive)
2,C[C@@H]1CN([C@@H](C)CO)C(=O)c2cc(NC(=O)Cc3cn(C)c4ccccc34)ccc2O[C@H]1CN(C)S(=O)(=O)c1ccc(Cl)cc1,-25.3% (inactive)
3,C[C@@H]1CN([C@H](C)CO)C(=O)c2cc(NS(=O)(=O)c3ccccc3)ccc2O[C@H]1CN(C)S(=O)(=O)c1ccc(Cl)cc1,-8.14% (inactive)
4,C[C@@H]1CN([C@H](C)CO)C(=O)c2cc(NS(=O)(=O)c3cccs3)ccc2O[C@H]1CN(C)S(=O)(=O)c1ccc(Cl)cc1,1.79% (inactive)
5,CO[C@H]1CN(C)C(=O)c2cc(NC(=O)c3ccccc3F)ccc2OC[C@@H](C)N(C(C)=O)C[C@@H]1C,1.07% (inactive)
6,C[C@@H]1CN([C@H](C)CO)C(=O)c2cc(NC(=O)Nc3cccc4ccccc34)ccc2O[C@H]1CN(C)S(=O)(=O)c1ccc(Cl)cc1,-10.4% (inactive)
7,C[C@@H]1CN([C@H](C)CO)C(=O)c2cc(NC(=O)C3CCCCC3)ccc2O[C@H]1CN(C)S(=O)(=O)c1ccccc1Cl,-18.6% (inactive)
8,Cc1ccc(S(=O)(=O)N(C)C[C@@H]2Oc3ccc(NC(=O)Cc4cn(C)c5ccccc45)cc3C(=O)N([C@H](C)CO)C[C@H]2C)cc1,-12.8% (inactive)
9,C[C@@H]1CN([C@H](C)CO)C(=O)c2cc(NC(=O)Nc3ccc(C(F)(F)F)cc3)ccc2O[C@H]1CN(C)S(=O)(=O)c1ccc(Cl)cc1,-31.8% (inactive)
10,CC(C)NC(=O)Nc1ccc2c(c1)C(=O)N([C@H](C)CO)C[C@@H](C)[C@H](CN(C)S(=O)(=O)c1ccc(Cl)cc1)O2,3.09% (inactive)
11,C[C@@H]1CN([C@@H](C)CO)C(=O)c2cc(NC(=O)NC3CCCCC3)ccc2O[C@H]1CN(C)Cc1ccncc1,5.45% (inactive)
12,C[C@@H]1CN([C@H](C)CO[Si](C)(C)C(C)(C)C)C(=O)c2cc(NC(=O)C3CCCCC3)ccc2O[C@H]1CN(C)C(=O)c1ccc(Cl)cc1,-16.8% (inactive)
13,C[C@@H]1CN([C@H](C)CO)C(=O)c2cc(NC(=O)Cc3cn(C)c4ccccc34)ccc2O[C@H]1CN(C)C(=O)Nc1cccc2ccccc12,-4.64% (inactive)
14,O=C(C[C@H]1CC[C@H](NC(=O)CC2CC2)[C@@H](CO)O1)NCc1ccc(Cl)cc1,-5.27% (inactive)
15,C[C@@H]1CN([C@H](C)CO)C(=O)c2cc(NC(=O)Cc3cn(C)c4ccccc34)ccc2O[C@H]1CN(C)C(=O)Nc1ccc2c(c1)OCO2,7.49% (inactive)
16,COc1ccc2c(c1)CC(C1(O)C(=O)N(C)c3ccccc31)C2=O (stereo unspecified),-9.47% (inactive)
17,Cc1noc(C)c1S(=O)(=O)N(C)C[C@H]1Oc2c(NC(=O)c3nc4ccccc4s3)cccc2C(=O)N([C@H](C)CO)C[C@H]1C,-8.36% (inactive)
18,CNC[C@@H]1OCCCC[C@@H](C)Oc2ccc(NS(=O)(=O)c3ccc(Cl)cc3)cc2C(=O)N([C@H](C)CO)C[C@H]1C,-5.46% (inactive)
19,CO[C@H]1CN(C)C(=O)c2ccc(NC(=O)C3CCCC3)cc2OC[C@@H](C)N(C(=O)CC2CC2)C[C@@H]1C,-11.9% (inactive)
20,C[C@@H]1CN([C@H](C)CO)C(=O)c2cc(NC(=O)Cc3cn(C)c4ccccc34)ccc2O[C@H]1CN(C)S(=O)(=O)c1cn(C)cn1,-6.33% (inactive)
